Results from ChEMBL document CHEMBL3797182, “In vitro evaluation of imidazo[4,5-c]quinolin-2-ones as gametocytocidal antimalarial agents” (Bioorg Med Chem Lett, 2016).

Columns and labels:
HepG2 = test: Cytotoxicity against human HepG2 cells assessed as cell viability after 24 hrs; type: cell-based; details: HepG2, 24 h
How it was run: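 HepG2 cell viability as general cytotoxicity. 1536-well, 11-point dose-response in duplicate, top concentration 46 μM. Torin 2 positive control, DMSO negative control.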

Plasmodium falciparum [1] = test: Gametocytocidal activity against chloroquine-sensitive late gametocytic stage (III to V) of Plasmodium falciparum 3D7 after 72 hrs by Alamar Blue assay; type: functional, organism-based; details: 3D7, 72 h
How it was run: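 Late-stage (III–V) P. falciparum 3D7 gametocytes. AlamarBlue redox indicator reads cytosolic metabolic activity as a measure of gametocyte viability. 1536-well format, 11-point dose-response, duplicates. Torin 2 positive control, DMSO negative control.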

Plasmodium falciparum [2] = test: Antimalarial activity against chloroquine-sensitive asexual blood stage of Plasmodium falciparum 3D7 infected in RBC after 72 hrs by SYBR Green assay; type: functional, organism-based; details: 3D7, 72 h
How it was run: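 Asexual blood-stage P. falciparum 3D7 (chloroquine-sensitive) parasites. 1536-well format, 11-point dose-response, duplicate tests. Torin 2 served as positive control and DMSO as negative control.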

Plasmodium falciparum [3] = test: Selectivity ratio of IC50 for chloroquine-sensitive late gametocytic stage (III to V) of Plasmodium falciparum 3D7 to IC50 for chloroquine-sensitive asexual blood stage of Plasmodium falciparum 3D7; type: functional

| Structure (SMILES) | IC50 (HepG2) [µM] | IC50 (Plasmodium falciparum [1]) [µM] | IC50 (Plasmodium falciparum [2]) [µM] | Ratio IC50 (Plasmodium falciparum [3]) |
| --- | --- | --- | --- | --- |
| O=c1[nH]c2cnc3ccccc3c2n1-c1cccc(C(F)(F)F)c1 | > 45 | 7.46 | 5.03 | – |
| Cn1c(=O)n(C2CC2)c2c3cc(-c4ccc(N)nc4)ccc3ncc21 | 11.4 | 0.865 | 1.16 | – |
| Cn1c(=O)n(-c2cccc(C(F)(F)F)c2)c2c3cc(-c4cccc(C#N)c4)ccc3ncc21 | > 45 | 2.16 | 0.184 | 11.7 |
| O=c1[nH]c2cnc3ccc(-c4ccc(O)nc4)cc3c2n1-c1cccc(C(F)(F)F)c1 | > 45 | 4.63 | 0.412 | – |
| Cn1c(=O)n(-c2ccc(C(F)(F)F)cc2)c2c3cc(-c4ccc(N)nc4)ccc3ncc21 | > 45 | 0.237 | 0.104 | – |
| Cn1c(=O)n(-c2ccc(C#N)cc2)c2c3cc(-c4ccc(N)nc4)ccc3ncc21 | > 45 | 0.118 | 0.098 | – |
| CS(=O)(=O)c1ccc(-c2ccc3ncc4[nH]c(=O)n(-c5cccc(C(F)(F)F)c5)c4c3c2)cc1 | > 45 | 1.11 | 1.16 | 1 |
| O=c1[nH]c2cnc3ccc(-c4ccc(Cl)cc4)cc3c2n1-c1cccc(C(F)(F)F)c1 | > 45 | 3.56 | 1.69 | 1 |
| Cn1c(=O)n(-c2cccc(C(F)(F)F)c2)c2c3cc(-c4ccc(C#N)cc4)ccc3ncc21 | > 45 | 11 | 7.33 | 1 |
| Cn1c(=O)n(-c2ccccc2)c2c3cc(-c4ccc(N)nc4)ccc3ncc21 | 6.54 | 0.219 | 0.069 | – |
| Nc1cccc(-c2ccc3ncc4[nH]c(=O)n(-c5cccc(C(F)(F)F)c5)c4c3c2)c1 | 6.17 | 0.637 | 0.275 | 1 |
| Cn1c(=O)n(-c2cccc(C(F)(F)F)c2)c2c3cc(-c4ccc(N)nc4)ccc3ncc21 | 2.6 | 0.028 | 0.007 | 4 |
| Cn1c(=O)n(-c2cccc(C(F)(F)F)c2)c2c3cc(-c4ccc(C(N)=O)cc4)ccc3ncc21 | 4.69 | 0.497 | 0.038 | 10 |
| Nc1ccc(-c2ccc3ncc4[nH]c(=O)n(-c5cccc(C(F)(F)F)c5)c4c3c2)cc1 | 7.23 | 3.27 | 0.283 | 11.6 |
| O=c1[nH]c2cnc3ccc(-c4ccccc4)cc3c2n1-c1cccc(C(F)(F)F)c1 | > 45 | 18.4 | 4.04 | 4.6 |
| N#Cc1cccc(-c2ccc3ncc4[nH]c(=O)n(-c5cccc(C(F)(F)F)c5)c4c3c2)c1 | > 45 | 2.79 | 0.874 | 1 |
| CC(=O)Nc1ccc(-c2ccc3ncc4[nH]c(=O)n(-c5cccc(C(F)(F)F)c5)c4c3c2)cn1 | > 45 | 0.186 | 0.081 | – |
| O=c1[nH]c2cnc3ccc(-c4ccc(F)cc4)cc3c2n1-c1cccc(C(F)(F)F)c1 | > 45 | 1.83 | 1.57 | 1 |
| Nc1ccc(-c2ccc3ncc4[nH]c(=O)n(-c5ccc(C(F)(F)F)cc5)c4c3c2)cn1 | > 45 | 0.576 | 0.53 | – |
| CCn1c(=O)n(-c2cccc(C(F)(F)F)c2)c2c3cc(-c4ccc(N)nc4)ccc3ncc21 | 3.68 | 0.205 | 0.183 | – |
| NS(=O)(=O)c1ccc(-c2ccc3ncc4[nH]c(=O)n(-c5cccc(C(F)(F)F)c5)c4c3c2)cc1 | > 45 | 2.33 | 0.948 | 1 |
| Cn1c(=O)n(-c2cccc(C(F)(F)F)c2)c2c3cc(-c4ccc(O)nc4)ccc3ncc21 | 23.5 | 0.294 | 0.158 | – |
| O=c1[nH]c2cnc3ccc(-c4cnc5ccccc5c4)cc3c2n1-c1cccc(C(F)(F)F)c1 | > 45 | 2.35 | 15.4 | – |
| Cn1c(=O)n(-c2cccc(C(F)(F)F)c2)c2c3cc(-c4ccccc4)ccc3ncc21 | > 45 | 4.71 | 0.442 | 10.7 |
| COc1ccc(-n2c(=O)n(C)c3cnc4ccc(-c5ccc(N)nc5)cc4c32)cc1 | 2.34 | 0.148 | 0.047 | – |
| Cn1c(=O)n(-c2cccc(C(F)(F)F)c2)c2c3cc(-c4ccc(Cl)cc4)ccc3ncc21 | > 45 | 1.86 | 1.75 | 1 |
| O=c1[nH]c2cnc3ccc(-c4cccnc4)cc3c2n1-c1cccc(C(F)(F)F)c1 | 2.25 | 11.4 | 2.82 | – |
| Cn1c(=O)n(-c2cccc(C(F)(F)F)c2)c2c3cc(-c4ccc(F)cc4)ccc3ncc21 | > 45 | 5.59 | 3.18 | 1 |
